Series [1] deals with Human immunodeficiency virus 1. As to the kind of experiment: In vitro integration activity provided by preintegration complexes isolated from HIV-infected cells. It is filed as functional. A digest of the protocol: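 Preintegration complexes were made with biologically inactivated HIV-based vectors and isolated from infected cells. They integrate their endogenously synthesized viral cDNA into an added target DNA, read out by microtiter plate assay over a range of compound concentrations.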

A short description of series [2]: HeLa cell cytotoxicity by MTT cytotoxicity assay. It is filed as cell-based. The settings on record: human, HeLa cells; read-out: LD50 (the source's name). A digest of the protocol: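 HeLa cells in culture exposed to a range of compound concentrations; viability read by MTT assay.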
In series [3] the test system is Molluscum contagiosum virus. As to the kind of experiment: DNA cleavage and religation activity tested by the inhibition of the type 1B topoisomerase of molluscum contagiosum virus (MCV) at a concentration of 200 uM; NA is Not Active. It is filed as functional. A digest of the protocol:
(§1)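 MCV type 1B topoisomerase counterscreen in microtiter plate format, reading DNA cleavage and religation; compounds tested up to 200 uM.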

In series [4] the test system is Molluscum contagiosum virus. As to the kind of experiment: DNA relaxation activity tested by the inhibition of the type 1B topoisomerase of molluscum contagiosum virus (MCV) at a concentration of 200 uM; NA is Not Active. The class given is functional. A digest of the protocol: (§2)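 MCV type 1B topoisomerase counterscreen reading DNA relaxation, with products analysed on gels.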

In series [5] the test system is Integrase (Human immunodeficiency virus 1). As to the kind of experiment: Compound was tested in vitro against 3'-processing (TC) in the presence of Mn2+ at a concentration of 200 uM; Na is Not Active.
The test system is the same in series [6]. As to the kind of experiment: Compound was tested in vitro against strand -transfer (ST) activity in the presence of Mn2+ at a concentration of 200 uM; NA is Not Active.
Series [7] shares this test system. As to the kind of experiment: Compound was tested in vitro against strand -transfer (ST) activity in the presence of Mg2+ as the cationic cofactor at a concentration of 200 uM; NA is Not Active.
The target of series [8] is T1, Topoiomerase 1B (Molluscum contagiosum virus subtype 1) (UniProt Q98254).
T1 sequence (whole entry): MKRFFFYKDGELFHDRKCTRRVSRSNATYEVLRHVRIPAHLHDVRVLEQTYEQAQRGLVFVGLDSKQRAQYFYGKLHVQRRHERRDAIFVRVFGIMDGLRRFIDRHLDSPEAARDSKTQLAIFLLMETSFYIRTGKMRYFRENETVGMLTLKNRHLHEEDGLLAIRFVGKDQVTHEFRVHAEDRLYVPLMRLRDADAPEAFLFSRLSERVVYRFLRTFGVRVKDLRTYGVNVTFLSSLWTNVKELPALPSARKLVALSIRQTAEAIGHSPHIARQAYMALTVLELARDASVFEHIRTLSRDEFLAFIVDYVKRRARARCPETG
As to the kind of experiment: (§3) DNA cleavage and religation activity as inhibition of type 1B topoisomerase of molluscum contagiosum virus (MCV). The class given is functional. An outline of the steps: (§4)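 Type 1B topoisomerase of molluscum contagiosum virus tested as a counterscreen in a microtiter plate format that reads out DNA cleavage and religation.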

The test system of series [9] is Molluscum contagiosum virus. Put plainly: DNA relaxation activity tested by the inhibition of the Type 1B topoisomerase of molluscum contagiosum virus (MCV). The class given is functional. An outline of the steps: (§5)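 Type 1B topoisomerase of molluscum contagiosum virus tested as a counterscreen. Supercoiled DNA relaxation was analysed on gels.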
The target in a further series is T2, Topoiomerase 1B (Molluscum contagiosum virus subtype 1, UniProt Q98254).
T2 sequence (Q98254 whole entry): T1 sequence (whole entry)
The series is described as §3. The class given is functional. A digest of the protocol:
as §4

Series [10] deals with Molluscum contagiosum virus. As to the kind of experiment: DNA relaxation activity tested by the inhibition of the type 1B topoisomerase of molluscum contagiosum virus (MCV)at a concentration of 200 uM; NA is Not Active. The class given is functional, organism-based. A digest of the protocol: as §5
For series [11], the system named is Molluscum contagiosum virus. Put plainly: DNA cleavage and religation activity tested by the inhibition of the type 1B topoisomerase of molluscum contagiosum virus (MCV)at a concentration of 200 uM; NA is Not Active. It is filed as functional. A digest of the protocol:
as §1

The test system of series [12] is Integrase (Human immunodeficiency virus 1). As to the kind of experiment: Compound was tested in vitro against 3''-processing (TC) in the presence of Mn2+ at a concentration of 200 uM; NA is Not Active.
In series [13] the test system is Molluscum contagiosum virus. As to the kind of experiment: DNA relaxation activity tested by the inhibition of the type 1B topoisomerase of molluscum contagiosum virus (MCV)at a concentration of 500 uM; NA is Not Active. It is filed as functional, organism-based. An outline of the steps: as §2
Series [14] deals with Integrase (Human immunodeficiency virus 1). Put plainly: Inhibition of 3'-processing (TC) in the presence of Mn2+ in vitro.
For series [15] the test system is unchanged. As to the kind of experiment: Inhibition of strand -transfer (ST) activity in the presence of Mn2+.
The test system is the same in series [16]. Put plainly: Tested in vitro against strand -transfer (ST) activity in the presence of Mg2+ as the cationic cofactor.

Experimental findings from ChEMBL document CHEMBL1133186, “A new class of HIV-1 integrase inhibitors: the 3,3,3', 3'-tetramethyl-1,1'-spirobi(indan)-5,5',6,6'-tetrol family” (J Med Chem, 2000) are described below.

Calls of active or inactive are those of the source. No cut-off for these calls is given here.

As usually defined, the IC50 is the concentration that inhibits the measured activity by half. The low end stands for greater potency, the high end for weaker potency. Molecule `Cc1cc2c(cc1O)C1(CC2(C)C)CC(C)(C)c2cc(C)c(O)cc21` displayed an IC50 in [1] of more than 80 µM. In addition, the CC50 in [2] amounted to 10 µM. Moreover, the “Inhibition of DNA cleavage and religation” value in [3] is “inactive”. Moreover, in series [4], the “Inhibition of DNA relaxation” value is “inactive”. For the same molecule, the NA result in series [5], in series [6] and in series [7] was “inactive” each time.
For the molecule `CC1(C)CC2(CC(C)(C)c3cc([N+](=O)[O-])c(O)c([N+](=O)[O-])c32)c2cc(O)c([N+](=O)[O-])cc21` (stereo not drawn), the values for the IC50 in series [1] and in [9] were more than 80 µM and 200 µM, respectively. Besides, in series [2], the CC50 was 41 µM. Further, the inhibition result in series [8] is “inactive”.
On to `CC1(C)CC2(CC(C)(C)c3ccc(O)c(NC(N)=O)c32)c2cc(O)c(NC(N)=O)cc21` (stereo not drawn), for which the IC50 in series [1] was more than 80 µM. Besides, in [2], the CC50 is 60 µM. Further, in [3], the “Inhibition of DNA cleavage and religation” value was “inactive”. The “Inhibition of DNA relaxation” value in [4] is “inactive”.
With `CC1(C)CC2(CC(C)(C)c3c(Br)c(OS(=O)(=O)O)c(OS(=O)(=O)O)c(Br)c32)c2c(Br)c(OS(=O)(=O)O)c(OS(=O)(=O)O)c(Br)c21`, the values for the IC50 (in [1]; at Topoiomerase 1B) were more than 80 µM and 75 µM, respectively. Also, the CC50 in series [2] was determined as 207 µM.
The molecule `CC1(C)CC2(CC(C)(C)c3ccc(OS(=O)(=O)O)cc32)c2cc(OS(=O)(=O)O)ccc21` had an IC50 in series [1] of more than 80 µM. Further, in series [2], the CC50 was more than 400 µM. Further, the inhibition result in series [8] is “inactive”.
The molecule `CC1(C)CC2(CC(C)(C)c3cc(Br)c(O)cc32)c2cc(O)c(Br)cc21` registered an IC50 in series [1] of more than 80 µM. For the same molecule, the CC50 in series [2] stood at 4 µM. Further, the “Inhibition of DNA cleavage and religation” value in series [3] was “inactive”. The “Inhibition of DNA relaxation” value in series [4] is “inactive”. Also, the NA entry in series [7] is “inactive”.
The molecule `CC1(C)CC2(CC(C)(C)c3cc(NC(N)=O)c(O)cc32)c2cc(O)c(NC(N)=O)cc21` came in with an IC50 in series [1] of more than 80 µM. Besides, the CC50 in series [2] amounted to 53 µM. Further, the NA entry in series [10], in series [11], in series [12], in series [6] and in [7] was “inactive” in each case.
Consider `CC1(C)CC2(CC(C)(C)c3ccc(O)cc32)c2cc(O)ccc21`, for which the IC50 in series [1] was more than 80 µM. Also, the CC50 in [2] is less than 20 µM. Besides, the NA entry in series [13] and in [11] was “inactive” in each case.
Molecule `CC1(C)CC2(CC(C)(C)c3cc([N+](=O)[O-])c(O)cc32)c2cc(O)c([N+](=O)[O-])cc21` displayed a half-inhibitory concentration (IC50) in [1] of more than 80 µM. Moreover, the CC50 in series [2] was 198 µM. For the same molecule, the inhibition entry in series [8], in series [9], in series [14], in series [15] and in series [16] was “inactive” throughout.
On to `CC1(C)CC2(CC(C)(C)c3cc(N)c(O)cc32)c2cc(O)c(N)cc21`, for which the IC50 in series [1] is more than 80 µM. Moreover, the CC50 in [2] came out at 47 µM. Besides, the inhibition entry in [8], in [9], in [14] and in series [15] was “inactive” throughout.
As for `CC1(C)CC2(CC(C)(C)c3cc(S(=O)(=O)O)c(O)cc32)c2cc(O)c(S(=O)(=O)O)cc21`, in series [1], the half-maximal inhibitory concentration (IC50) is more than 80 µM. In addition, the CC50 in series [2] was more than 600 µM. The inhibition result in series [8], in series [9], in series [14] and in [15] was “inactive” each time.
Turning to `CC1(C)CC2(CC(C)(C)c3c(Br)c(O)c(O)c(Br)c32)c2c(Br)c(O)c(O)c(Br)c21`, the values for the IC50 (in series [1]; on Topoiomerase 1B) were more than 80 µM and 50 µM, respectively. For the same molecule, in [2], the CC50 worked out at 18 µM. Moreover, in series [9], the inhibition result was “inactive”.
In series [1], `CC1(C)CC2(CC(C)(C)c3ccc(O)c(N)c32)c2cc(O)c(N)cc21` (stereo not drawn) yielded a concentration for half-maximal inhibition (IC50) of more than 80 µM. Besides, the CC50 in series [2] worked out at 3 µM. In addition, the inhibition result in series [8], in series [9], in series [14], in series [15] and in [16] was “inactive” in each case.
For `CC1(C)CC2(CC(C)(C)c3cc(O)c(O)cc32)c2cc(O)c(O)cc21`, the IC50 in [1] was more than 80 µM. Moreover, in series [2], the CC50 worked out at 65 µM. Besides, the inhibition entry in series [8] and in series [9] was “inactive” each time.
As for `CC1(C)CC2(CC(C)(C)c3ccc(O)c([N+](=O)[O-])c32)c2cc(O)c([N+](=O)[O-])cc21` (stereo not drawn), the IC50 in [1] is more than 80 µM. In addition, in series [2], the CC50 was determined as 41 µM. In addition, the inhibition result in series [8] and in series [9] was “inactive” in each case.
In the case of `CC1(C)CC2(CC(C)(C)c3cc(C=O)c(O)cc32)c2cc(O)c(C=O)cc21`, the half-inhibitory concentration (IC50) in series [1] is more than 80 µM. Further, the CC50 in series [2] stood at 4 µM. Besides, the inhibition result in [8] is “inactive”.
In the case of `CC1(C)CC2(CC(C)(C)c3cc(Br)c(OS(=O)(=O)O)cc32)c2cc(OS(=O)(=O)O)c(Br)cc21`, the IC50 in [1] is more than 80 µM. For the same molecule, in series [2], the CC50 turned out to be 50 µM. The inhibition result in series [8], in series [14], in [15] and in series [16] was “inactive” throughout.
`CC1(C)CC2(CC(C)(C)c3cc(I)c(O)cc32)c2cc(O)c(I)cc21`: the concentration for half-maximal inhibition (IC50) in series [1] is more than 80 µM. For the same molecule, the CC50 in series [2] is less than 20 µM. Moreover, the “Inhibition of DNA cleavage and religation” value in series [3] is “inactive”. Further, the “Inhibition of DNA relaxation” value in [4] is “inactive”. Further, the NA entry in [7] is “inactive”.
Regarding `CC1(C)CC2(CC(C)(C)c3cc(OS(=O)(=O)O)c(OS(=O)(=O)O)cc32)c2cc(OS(=O)(=O)O)c(OS(=O)(=O)O)cc21`, the IC50 was more than 80 µM in series [1] and 123 µM in series [9]. In addition, in series [2], the CC50 was 134 µM. For the same molecule, the inhibition entry in [8] was “inactive”.
